From ChEMBL document CHEMBL4152188, “Design, synthesis and biological evaluation of C(4) substituted monobactams as antibacterial agents against multidrug-resistant Gram-negative bacteria” (Eur J Med Chem, 2018)
Values after ≈ are worked out from the molar mass of the structure shown.

Experiments:
Format in all cases: functional
Escherichia coli [1] = test: Antibacterial activity against extended-spectrum beta-lactamase producing Escherichia coli isolate 212648 after 18 hrs in presence of BPL by CLSI broth microdilution method; details: isolate 212648, 18 h
Method in brief: (§1)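 CLSI broth microdilution against clinical isolates (ESBL E. coli, KPC-2 MDR K. pneumoniae, IMP-4 MDR P. aeruginosa; five per species). Iron limitation: Mueller-Hinton broth supplemented with 16 mg/liter 2,2'-bipyridyl to complex iron and induce iron uptake systems. Read-out: MIC.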

Klebsiella pneumoniae [2] = test: Antibacterial activity against KPC-2 producing Klebsiella pneumoniae isolate 209735 after 18 hrs by CLSI broth microdilution method; details: isolate 209735, 18 h
Pseudomonas aeruginosa [3] = test: Antibacterial activity against IMP-4 producing Pseudomonas aeruginosa isolate 207272 after 18 hrs in presence of BPL by CLSI broth microdilution method; details: isolate 207272, 18 h; method in brief: as §1
Klebsiella pneumoniae [4] = test: Antibacterial activity against KPC-2 producing Klebsiella pneumoniae isolate 209632 after 18 hrs in presence of BPL by CLSI broth microdilution method; details: isolate 209632, 18 h; method in brief: as §1
Pseudomonas aeruginosa [5] = test: Selectivity index, ratio of MIC for against IMP-4 producing Pseudomonas aeruginosa isolate 209321 to MIC for against IMP-4 producing Pseudomonas aeruginosa isolate 209321 in presence of BPL
Pseudomonas aeruginosa [6] = test: Antibacterial activity against IMP-4 producing Pseudomonas aeruginosa isolate 209471 after 18 hrs by CLSI broth microdilution method; details: isolate 209471, 18 h
Escherichia coli [7] = test: Antibacterial activity against Escherichia coli isolate 210737 after 18 hrs by CLSI broth microdilution method; details: isolate 210737, 18 h
Escherichia coli [8] = test: Antibacterial activity against extended-spectrum beta-lactamase producing Escherichia coli isolate 106342 after 18 hrs in presence of BPL by CLSI broth microdilution method; details: isolate 106342, 18 h; method in brief: as §1
Klebsiella pneumoniae [9] = test: Antibacterial activity against KPC-2 producing Klebsiella pneumoniae isolate 209632 after 18 hrs by CLSI broth microdilution method; details: isolate 209632, 18 h
Pseudomonas aeruginosa [10] = test: Antibacterial activity against IMP-4 producing Pseudomonas aeruginosa isolate 209471 after 18 hrs in presence of BPL by CLSI broth microdilution method; details: isolate 209471, 18 h; method in brief: as §1
Klebsiella pneumoniae [11] = test: Antibacterial activity against KPC-2 producing Klebsiella pneumoniae isolate 212232 after 18 hrs in presence of BPL by CLSI broth microdilution method; details: isolate 212232, 18 h; method in brief: as §1
Escherichia coli [12] = test: Antibacterial activity against Escherichia coli isolate 210737 after 18 hrs in presence of BPL by CLSI broth microdilution method; details: isolate 210737, 18 h; method in brief: as §1
Escherichia coli [13] = test: Antibacterial activity against extended-spectrum beta-lactamase producing Escherichia coli isolate 208687 after 18 hrs by CLSI broth microdilution method; details: isolate 208687, 18 h
Klebsiella pneumoniae [14] = test: Antibacterial activity against KPC-2 producing Klebsiella pneumoniae isolate 212232 after 18 hrs by CLSI broth microdilution method; details: isolate 212232, 18 h
Escherichia coli [15] = test: Antibacterial activity against extended-spectrum beta-lactamase producing Escherichia coli isolate 208687 after 18 hrs in presence of BPL by CLSI broth microdilution method; details: isolate 208687, 18 h; method in brief: as §1
Klebsiella pneumoniae [16] = test: Antibacterial activity against KPC-2 producing Klebsiella pneumoniae isolate 212423 after 18 hrs in presence of BPL by CLSI broth microdilution method; details: isolate 212423, 18 h; method in brief: as §1
Pseudomonas aeruginosa [17] = test: Selectivity index, ratio of MIC for against IMP-4 producing Pseudomonas aeruginosa isolate 209471 to MIC for against IMP-4 producing Pseudomonas aeruginosa isolate 209471 in presence of BPL
Escherichia coli [18] = test: Antibacterial activity against extended-spectrum beta-lactamase producing Escherichia coli isolate 209285 after 18 hrs in presence of BPL by CLSI broth microdilution method; details: isolate 209285, 18 h; method in brief: as §1
Pseudomonas aeruginosa [19] = test: Antibacterial activity against IMP-4 producing Pseudomonas aeruginosa isolate 208247 after 18 hrs in presence of BPL by CLSI broth microdilution method; details: isolate 208247, 18 h; method in brief: as §1
Pseudomonas aeruginosa [20] = test: Selectivity index, ratio of MIC for against IMP-4 producing Pseudomonas aeruginosa isolate 207272 to MIC for against IMP-4 producing Pseudomonas aeruginosa isolate 207272 in presence of BPL
Escherichia coli [21] = test: Antibacterial activity against extended-spectrum beta-lactamase producing Escherichia coli isolate 212648 after 18 hrs by CLSI broth microdilution method; details: isolate 212648, 18 h
Klebsiella pneumoniae [22] = test: Antibacterial activity against KPC-2 producing Klebsiella pneumoniae isolate 212229 after 18 hrs by CLSI broth microdilution method; details: isolate 212229, 18 h
Pseudomonas aeruginosa [23] = test: Antibacterial activity against IMP-4 producing Pseudomonas aeruginosa isolate 208247 after 18 hrs by CLSI broth microdilution method; details: isolate 208247, 18 h
Pseudomonas aeruginosa [24] = test: Antibacterial activity against IMP-4 producing Pseudomonas aeruginosa isolate 209321 after 18 hrs by CLSI broth microdilution method; details: isolate 209321, 18 h
Pseudomonas aeruginosa [25] = test: Antibacterial activity against IMP-4 producing Pseudomonas aeruginosa isolate 212886 after 18 hrs by CLSI broth microdilution method; details: isolate 212886, 18 h
Pseudomonas aeruginosa [26] = test: Antibacterial activity against IMP-4 producing Pseudomonas aeruginosa isolate 207272 after 18 hrs by CLSI broth microdilution method; details: isolate 207272, 18 h
Escherichia coli [27] = test: Selectivity index, ratio of MIC for against extended-spectrum beta-lactamase producing Escherichia coli isolate 106342 to MIC for extended-spectrum beta-lactamase producing Escherichia coli isolate 106342 in presence of BPL
Pseudomonas aeruginosa [28] = test: Antibacterial activity against IMP-4 producing Pseudomonas aeruginosa isolate 212886 after 18 hrs in presence of BPL by CLSI broth microdilution method; details: isolate 212886, 18 h; method in brief: as §1
Escherichia coli [29] = test: Antibacterial activity against extended-spectrum beta-lactamase producing Escherichia coli isolate 209285 after 18 hrs by CLSI broth microdilution method; details: isolate 209285, 18 h
Escherichia coli [30] = test: Antibacterial activity against extended-spectrum beta-lactamase producing Escherichia coli isolate 106342 after 18 hrs by CLSI broth microdilution method; details: isolate 106342, 18 h
Pseudomonas aeruginosa [31] = test: Antibacterial activity against IMP-4 producing Pseudomonas aeruginosa isolate 209321 after 18 hrs in presence of BPL by CLSI broth microdilution method; details: isolate 209321, 18 h; method in brief: as §1
Pseudomonas aeruginosa [32] = test: Selectivity index, ratio of MIC for against IMP-4 producing Pseudomonas aeruginosa isolate 212886 to MIC for against IMP-4 producing Pseudomonas aeruginosa isolate 212886 in presence of BPL
Klebsiella pneumoniae [33] = test: Antibacterial activity against KPC-2 producing Klebsiella pneumoniae isolate 209735 after 18 hrs in presence of BPL by CLSI broth microdilution method; details: isolate 209735, 18 h; method in brief: as §1
Klebsiella pneumoniae [34] = test: Antibacterial activity against KPC-2 producing Klebsiella pneumoniae isolate 212229 after 18 hrs in presence of BPL by CLSI broth microdilution method; details: isolate 212229, 18 h; method in brief: as §1
Klebsiella pneumoniae [35] = test: Antibacterial activity against KPC-2 producing Klebsiella pneumoniae isolate 212423 after 18 hrs by CLSI broth microdilution method; details: isolate 212423, 18 h
Pseudomonas aeruginosa [36] = test: Selectivity index, ratio of MIC for against IMP-4 producing Pseudomonas aeruginosa isolate 208247 to MIC for against IMP-4 producing Pseudomonas aeruginosa isolate 208247 in presence of BPL

MIC (Escherichia coli [1]): > 64 µg/mL
MIC (Klebsiella pneumoniae [2]): > 64 µg/mL
MIC (Pseudomonas aeruginosa [3]): > 64 µg/mL
MIC (Klebsiella pneumoniae [4]): > 64 µg/mL
MIC (Pseudomonas aeruginosa [6]): > 64 µg/mL
MIC (Escherichia coli [7]): > 64 µg/mL
MIC (Escherichia coli [8]): 64 µg/mL
MIC (Klebsiella pneumoniae [9]): > 64 µg/mL
MIC (Pseudomonas aeruginosa [10]): > 64 µg/mL
MIC (Klebsiella pneumoniae [11]): > 64 µg/mL
MIC (Escherichia coli [12]): > 64 µg/mL
MIC (Escherichia coli [13]): > 64 µg/mL
MIC (Klebsiella pneumoniae [14]): > 64 µg/mL
MIC (Escherichia coli [15]): > 64 µg/mL
MIC (Klebsiella pneumoniae [16]): > 64 µg/mL
MIC (Escherichia coli [18]): > 64 µg/mL
MIC (Pseudomonas aeruginosa [19]): 32 µg/mL
MIC (Escherichia coli [21]): > 64 µg/mL
MIC (Klebsiella pneumoniae [22]): > 64 µg/mL
MIC (Pseudomonas aeruginosa [23]): 64 µg/mL (≈ 118 µM)
MIC (Pseudomonas aeruginosa [24]): 64 µg/mL (≈ 118 µM)
MIC (Pseudomonas aeruginosa [25]): > 64 µg/mL
MIC (Pseudomonas aeruginosa [26]): > 64 µg/mL
MIC (Pseudomonas aeruginosa [28]): > 64 µg/mL
MIC (Escherichia coli [29]): > 64 µg/mL
MIC (Escherichia coli [30]): 64 µg/mL (≈ 118 µM)
MIC (Pseudomonas aeruginosa [31]): 64 µg/mL
MIC (Klebsiella pneumoniae [33]): > 64 µg/mL
MIC (Klebsiella pneumoniae [34]): > 64 µg/mL
MIC (Klebsiella pneumoniae [35]): > 64 µg/mL
Structure (SMILES): C#CC1[C@H](NC(=O)/C(=N\OC(c2cc(=O)c(O)cn2O)C(C)C)c2csc(N)n2)C(=O)N1S(=O)(=O)O (stereo partly specified)
Selectivity Index (Pseudomonas aeruginosa [5]): 1
Selectivity Index (Pseudomonas aeruginosa [17]): 1 - 2
Selectivity Index (Pseudomonas aeruginosa [20]): 1 - 2
Selectivity Index (Escherichia coli [27]): 1
Selectivity Index (Pseudomonas aeruginosa [32]): 1 - 2
Selectivity Index (Pseudomonas aeruginosa [36]): 2
